Calls of active or inactive are those of the source. The calls are words filed in the database; no cut-off is given here.
Assays:
184B5 [1] = assay: Cytotoxicity against human 184B5 cells assessed as growth inhibition after 48 hrs by SRB assay; type: cell-based; conditions: 184B5, 48 h
Outline: (§1)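 Cells seeded at 5000–10,000 per well and exposed continuously for 48 h to seven concentrations ([…]). DMSO stocks were diluted in medium, final DMSO ≤0.1%, and matched DMSO medium served as the negative control. Viable cell mass was read by SRB. IC50 is the concentration giving 50% growth decrease versus control. Values are the mean of triplicates from at least two independent experiments.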

MDA-MB-231 [2] = assay: Cytotoxicity against human MDA-MB-231 cells assessed as growth inhibition after 48 hrs by SRB assay; type: functional, cell-based; conditions: MDA-MB-231, 48 h; outline: as §1
MDA-MB-468 [3] = assay: Cytotoxicity against human MDA-MB-468 cells assessed as growth inhibition after 48 hrs by SRB assay; type: functional, cell-based; conditions: MDA-MB-468, 48 h; outline: as §1
MCF7 [4] = assay: Cytotoxicity against human MCF7 cells assessed as growth inhibition after 48 hrs by SRB assay; type: functional, cell-based; conditions: MCF7, 48 h; outline: as §1
MDA-MB-468 [5] = assay: Anticlonogenic activity against human MDA-MB-468 cells at 3.5 uM after 12 days; type: functional, cell-based
184B5 [6] = assay: Cell cycle arrest in human 184B5 cells assessed as accumulation at sub-G1 phase at 6 uM after 48 hrs by flow cytometric method; type: ADME, cell-based; conditions: 184b5, 48 h
MDA-MB-231 [7] = assay: Induction of apoptosis in human MDA-MB-231 cells assessed as increase in cytochrome c levels in mitochondria at 6 uM after 24 to 72 hrs by Western blot method; type: functional, cell-based
MDA-MB-231 [8] = assay: Induction of apoptosis in human MDA-MB-231 cells assessed as upregulation of Bad expression at 6 uM after 24 to 72 hrs by Western blot method; type: functional, cell-based
MDA-MB-231 [9] = assay: Induction of apoptosis in human MDA-MB-231 cells at 6 uM after 24 hrs by TUNEL assay; type: functional, cell-based
MDA-MB-231 [10] = assay: Induction of apoptosis in human MDA-MB-231 cells assessed as increase in PARP cleavage at 6 uM after 24 hrs by Western blot method; type: functional, cell-based
MCF7 [11] = assay: Induction of apoptosis in human MCF7 cells assessed as upregulation of Bad expression at 4 to 6 uM after 48 hrs by Western blot method; type: functional, cell-based
[12] = Selectivity index, ratio of IC50 for human MCF10A cells to IC50 for human MCF7 cells; type: toxicity; conditions: MCF10A cells versus MCF7 cells, read-out: Ratio IC50
MDA-MB-231 [13] = assay: Induction of apoptosis in human MDA-MB-231 cells assessed as downregulation of Bcl-2 expression at 6 uM after 24 to 72 hrs by Western blot method; type: functional, cell-based
MDA-MB-231 [14] = assay: Induction of apoptosis in human MDA-MB-231 cells assessed as upregulation of Bax expression at 6 uM after 24 to 72 hrs by Western blot method; type: functional, cell-based
[15] = Selectivity index, ratio of IC50 for human MCF10A cells to IC50 for human MDA-MB-231 cells; type: toxicity; conditions: MCF10A cells versus MDA-MB-231 cells, read-out: Ratio IC50
MDA-MB-231 [16] = assay: Effect on Bcl-XL levels in human MDA-MB-231 cells at 6 uM after 24 to 72 hrs by Western blot method; type: functional, cell-based
MDA-MB-231 [17] = assay: Induction of apoptosis in human MDA-MB-231 cells assessed as change in cell morphology at 6 uM after 24 hrs by acridine orange/ethidium bromide staining-based confocal microscopic method; type: functional
HeLa = assay: Anticlonogenic activity against human HeLa cells at 3.5 uM after 12 days; type: functional, cell-based
MCF7 [18] = assay: Induction of apoptosis in human MCF7 cells at 6 uM after 24 hrs by TUNEL assay; type: functional, cell-based
MCF7 [19] = assay: Anticlonogenic activity against human MCF7 cells at 3.5 uM after 12 days; type: functional, cell-based
MCF-10A = assay: Cytotoxicity against human MCF10A cells assessed as growth inhibition after 48 hrs by SRB assay; type: cell-based; outline: as §1
MDA-MB-231 [20] = assay: Cell cycle arrest in human MDA-MB-231 cells assessed as accumulation at sub-G1 phase at 6 uM after 48 hrs by flow cytometric method; type: functional, cell-based

Row | SMILES | IC50 (184B5 [1]) [µM] | IC50 (MDA-MB-231 [2]) [µM] | IC50 (MDA-MB-468 [3]) [µM] | IC50 (MCF7 [4]) [µM] | also measured
1 | COc1ccc2nc3cc(Cl)ccc3c(NCCCN3C(=O)CSC3c3ccc(F)cc3F)c2c1 (stereo not given) | 4.14 | 1.8 | 4.15 | 2.97 | –
2 | COc1ccc2nc3cc(Cl)ccc3c(NCCCN3C(=O)CSC3c3ccccc3Br)c2c1 (stereo not given) | 21.6 | 3.63 | 4.38 | 4 | –
3 | COc1ccc2nc3cc(Cl)ccc3c(NCCCN3C(=O)CSC3c3c(F)cccc3F)c2c1 (stereo not given) | 16.2 | 1.92 | 2.4 | 1.24 | Activity (MDA-MB-468 [5]): Active; Activity (184B5 [6]): Non-Toxic; Activity (MDA-MB-231 [7]): Active; Activity (MDA-MB-231 [8]): Active; Activity (MDA-MB-231 [9]): Active; Activity (MDA-MB-231 [10]): Active; Activity (MCF7 [11]): Active; selectivity ratio [12]: 14.7; Activity (MDA-MB-231 [13]): Active; Activity (MDA-MB-231 [14]): Active; selectivity ratio [15]: 7.6; Activity (MDA-MB-231 [16]): inactive; Activity (MDA-MB-231 [17]): Active; Activity (HeLa): Active; Activity (MCF7 [18]): Active; Activity (MCF7 [19]): Active; IC50 (MCF-10A): 18.2 µM; Activity (MDA-MB-231 [20]): Active
4 | COc1ccc2nc3cc(Cl)ccc3c(NCCCN3C(=O)CSC3c3ccco3)c2c1 (stereo not given) | 13.4 | 1.97 | 5.58 | 4.78 | –
5 | COc1ccc2nc3cc(Cl)ccc3c(NCCCN3C(=O)CSC3c3ccc(F)cc3)c2c1 (stereo not given) | 12.1 | 1.89 | 4.26 | 3.07 | –
6 | COc1ccc2nc3cc(Cl)ccc3c(NCCCN3C(=O)CSC3c3ccc(N(c4ccccc4)c4ccccc4)cc3)c2c1 (stereo not given) | 17.8 | 17.6 | 14.4 | 10.4 | –
7 | COc1ccc2nc3cc(Cl)ccc3c(NCCCN3C(=O)CSC3C3CCCCC3)c2c1 (stereo not given) | 3.14 | 3.86 | 3.75 | 3.81 | –
8 | COc1ccc2nc3cc(Cl)ccc3c(NCCCN3C(=O)CSC3c3cccs3)c2c1 (stereo not given) | 18 | 6.76 | 4.61 | 3.31 | –
9 | COc1ccc2nc3cc(Cl)ccc3c(NCCCN3C(=O)CSC3c3ccc(Cl)cc3Cl)c2c1 (stereo not given) | 7.22 | 4.05 | 4.15 | 4.1 | –
10 | COc1ccc2nc3cc(Cl)ccc3c(NCCCN3C(=O)CSC3c3ccc([N+](=O)[O-])cc3)c2c1 (stereo not given) | 17.8 | 3.86 | 4.87 | 4.36 | –
11 | COc1ccc2nc3cc(Cl)ccc3c(NCCCN3C(=O)CSC3c3ccc(Cl)cc3)c2c1 (stereo not given) | 4.58 | 3.73 | 4.19 | 3.96 | –
12 | COc1ccc2nc3cc(Cl)ccc3c(NCCCN3C(=O)CSC3c3c(F)cccc3Cl)c2c1 (stereo not given) | 8.07 | 2.12 | 3.96 | 3.04 | –
13 | COc1ccc2nc3cc(Cl)ccc3c(NCCCN3C(=O)CSC3c3ccncc3)c2c1 (stereo not given) | 16.8 | 1.11 | 5.1 | 2.27 | –
14 | COc1ccc2nc3cc(Cl)ccc3c(NCCCN3C(=O)CSC3c3ccccc3F)c2c1 (stereo not given) | 8.16 | 1.95 | 3.91 | 2.93 | –
15 | COc1ccc2nc3cc(Cl)ccc3c(NCCCN3C(=O)CSC3c3ccc(Br)cc3)c2c1 (stereo not given) | 4.88 | 3.74 | 3.68 | 3.71 | –
16 | COc1ccc2nc3cc(Cl)ccc3c(NCCCN3C(=O)CSC3c3ccc[nH]3)c2c1 (stereo not given) | 18.4 | 6.4 | 4.52 | 10.6 | –
17 | COc1ccc2nc3cc(Cl)ccc3c(NCCCN3C(=O)CSC3c3ccc(N(C)C)cc3)c2c1 (stereo not given) | 16.4 | 4.25 | 3.32 | 3.78 | –
18 | COc1ccc2nc3cc(Cl)ccc3c(NCCCN3C(=O)CSC3c3ccccc3[N+](=O)[O-])c2c1 (stereo not given) | 30.2 | 4.16 | 3.2 | 3.68 | –
19 | COc1ccc2nc3cc(Cl)ccc3c(NCCCN3C(=O)CSC3c3ccnc4ccccc34)c2c1 (stereo not given) | 13.1 | 3.7 | 6.64 | 6.55 | –
20 | COc1ccc2nc3cc(Cl)ccc3c(NCCCN3C(=O)CSC3c3c(Cl)cccc3Cl)c2c1 (stereo not given) | 28.3 | 3.98 | 4.04 | 4.01 | –
21 | COc1ccc2nc3cc(Cl)ccc3c(NCCCN3C(=O)CSC3c3ccccc3)c2c1 (stereo not given) | 8.06 | 3.55 | 2.54 | 3.23 | –
22 | COc1ccc2nc3cc(Cl)ccc3c(NCCCN3C(=O)CSC3c3ccccc3Cl)c2c1 (stereo not given) | 13.2 | 3.85 | 3.89 | 3.87 | –
23 | COc1ccc2nc3cc(Cl)ccc3c(NCCCN3C(=O)CSC3c3ccc(C)cc3)c2c1 (stereo not given) | 7.98 | 2.93 | 3.59 | 3.26 | –
